Experimental findings from ChEMBL document CHEMBL1275394, “Design, synthesis, and biological evaluation of novel hybrid dicaffeoyltartaric/diketo acid and tetrazole-substituted L-chicoric acid analogue inhibitors of human immunodeficiency virus type 1 integrase” (J Med Chem, 2010) are described below.

Data set [1] in a line: Inhibition of HIV NL4-3 recombinant histidine-tagged integrase 3'-end processing activity expressed in Escherichia coli BL21 (DE3). The arrangement: species or system Human immunodeficiency virus. Summed up:
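N-terminal 6-His-tagged HIV-1 NL4-3 IN expressed in E. coli BL21 DE3 pLysS, Ni2+ affinity purified (>95%), stored at -80 °C. The 32P-labeled blunt-end V1/V2 duplex mimicking the viral LTR was incubated with IN and increasing compound concentrations at 37 °C for 1 h, in triplicate. Products were resolved by denaturing PAGE and quantified by phosphorimager. 3'-processing was read as the 21mer to 19mer conversion.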

Data set [2] can be described thus: Cytotoxicity against human MT2 cells assessed as concentration required to 50% inhibition of cell growth relative to control. In kind it is cell-based. The settings on record: read-out: Activity. Summed up: (§1)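 MT-2 cells were grown in RPMI-1640 without antibiotics and exposed to compound. CT50 and CT5 are the concentrations inhibiting cellular replication by 50% and 5% relative to untreated control; CT5 corresponds to 95% viable cells. Values are the mean of triplicate assays with SD.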

The subject of data set [3] is Human immunodeficiency virus. Kind of data set: Antiviral activity against HIV LAI infected in human MT2 cells assessed as protection against virus-induced cytopathic effect. Format: functional, organism-based. The settings on record: Human immunodeficiency virus 1, LAI. Summed up: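 MT-2 cells were cultured in RPMI-1640 without antibiotics and infected with HIV LAI. EC50 is the concentration protecting 50% of cells from virus-induced cytopathic effect. Values are the mean of triplicate assays with SD.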

The test system of a further data set is MT2. The data set can be described thus: Cytotoxicity against human MT2 cells assessed as concentration required to 5% inhibition of cell growth relative to control. Format: cell-based. Summed up:
as §1

Data set [4] is described as follows: Inhibition of HIV NL4-3 recombinant histidine-tagged integrase strand transfer activity expressed in Escherichia coli BL21 (DE3). More on the design: species or system Human immunodeficiency virus.
Data set [5] is described as follows: Therapeutic index, ratio of CT50 for human MT2 cells to EC50 for HIV LAI. Format: cell-based. The settings on record: read-out: TI.

A word on the IC50: it is the concentration at which inhibition is half-maximal. One may read the EC50 as the concentration that produces a half-maximal response. Consider `O=C(O)/C(O)=C/C(=O)c1ccc(O)c(O)c1`, for which the IC50 in data set [1] worked out at 0.47 µM; in data set [4], 1.13 µM. Besides, the CC50 in data set [2] was 178 µM. The EC50 in data set [3] was over 67 µM. Besides, in the data set on MT2, the Activity stood at 67 µM.

Regarding `COC(=O)/C(O)=C/C(=O)c1ccc(O)c(O)c1`, the IC50 in data set [1] worked out at 2.81 µM; in data set [4], 1.89 µM. Moreover, the CC50 in data set [2] is 182 µM. Further, in data set [3], the EC50 is over 36 µM. The Activity in the data set on MT2 came to 36 µM.

For `O=C(/C=C(\O)C(=O)O)/C=C/c1ccc(O)c(O)c1`, the IC50 was found to be 1.1 µM in data set [1] and 0.81 µM in data set [4]. Further, in data set [2], the CC50 is 80 µM. Besides, the 50% effective concentration (EC50) in data set [3] is over 36 µM. The Activity in the data set with MT2 came out at 32 µM.

Regarding `COC(=O)/C(O)=C/C(=O)c1ccc(NC(=O)/C=C/c2ccc(O)c(O)c2)cc1`, the half-maximal inhibitory concentration (IC50) in data set [1] is 1.82 µM; in data set [4], 1.38 µM. In addition, the CC50 in data set [2] was 39.5 µM. In addition, the concentration for a half-maximal effect (EC50) in data set [3] is over 54 µM. Besides, in the data set on MT2, the Activity worked out at 12.4 µM.

On to `O=C(/C=C/c1ccc(O)c(O)c1)Nc1ccccc1C(=O)/C=C(\O)C(=O)O`, for which the 50% inhibitory concentration (IC50) in data set [1] worked out at 2.28 µM; in data set [4], 2.55 µM. Further, in data set [2], the CC50 came out at 53 µM. Further, the EC50 in data set [3] is over 37.5 µM. Moreover, the Activity with MT2 was determined as 23.3 µM.

As to `O=C(/C=C/c1ccc(O)c(O)c1)Nc1cccc(C(=O)/C=C(\O)C(=O)O)c1`, the results for the half-inhibitory concentration (IC50) in data set [1] and in data set [4] were 0.11 µM and 0.36 µM, respectively. For the same molecule, the CC50 in data set [2] amounted to 52.8 µM. Moreover, the EC50 in data set [3] is over 34 µM. Moreover, in the data set with MT2, the Activity was 20.4 µM.

Regarding `O=C(/C=C/c1ccc(O)c(O)c1)Nc1cc(NC(=O)/C=C/c2ccc(O)c(O)c2)cc(C(=O)/C=C(\O)C(=O)O)c1`, the figures for the IC50 in data set [1] and in data set [4] were 0.12 µM and 0.13 µM, respectively. For the same molecule, the CC50 in data set [2] was over 50.7 µM. The half-maximal effective concentration (EC50) in data set [3] was over 51 µM. For the same molecule, the Activity with MT2 is over 50.7 µM.

Turning to `COC(=O)/C(O)=C/C(=O)c1cc(NC(=O)/C=C/c2ccc(O)c(O)c2)cc(NC(=O)/C=C/c2ccc(O)c(O)c2)c1`, the 50% inhibitory concentration (IC50) in data set [1] is 0.75 µM; in data set [4], 0.63 µM. Also, in data set [2], the CC50 was over 47.7 µM. Besides, the EC50 in data set [3] was over 48 µM. Also, the Activity with MT2 is over 47.7 µM.

Turning to `O=C(/C=C/c1ccc(O)c(O)c1)O[C@@H](C(=O)O)[C@@H](OC(=O)c1cccn1Cc1ccc(F)cc1)C(=O)O`, the values for the IC50 in data set [1] and in data set [4] were 4.05 µM and 1.27 µM, respectively. The CC50 in data set [2] came to 399 µM. Moreover, the EC50 in data set [3] was found to be 110 µM. Also, the Activity with MT2 worked out at 41.8 µM.

`NC(=O)[C@H](OC(=O)/C=C/c1ccc(O)c(O)c1)[C@@H](OC(=O)/C=C/c1ccc(O)c(O)c1)c1nnn[nH]1`: the results for the concentration for half-maximal inhibition (IC50) in data set [1] and in data set [4] were 0.21 µM and 0.27 µM, respectively. The CC50 in data set [2] came out at 31.9 µM. Also, the selectivity ratio in data set [5] is over 350. In data set [3], the concentration giving a half-maximal response (EC50) was 0.42 µM. Besides, in the data set on MT2, the Activity stood at 5.7 µM.

As for `O=C(/C=C/c1ccc(O)c(O)c1)O[C@@H](c1nnn[nH]1)[C@@H](OC(=O)/C=C/c1ccc(O)c(O)c1)c1nnn[nH]1`, the IC50 came out at 0.34 µM in data set [1] and 0.44 µM in data set [4]. The CC50 in data set [2] amounted to 422 µM. Further, the selectivity ratio in data set [5] is over 350. In data set [3], the EC50 stood at 0.33 µM. In addition, the Activity with MT2 worked out at 28.4 µM.

In the case of `O=C(O[C@@H](C(=O)O)[C@@H](O)C(=O)O)c1cccn1Cc1ccc(F)cc1`, the half-maximal inhibitory concentration (IC50) is 277 µM in data set [1] and 47.3 µM in data set [4]. The CC50 in data set [2] came out at 792 µM. The EC50 in data set [3] was over 170 µM. In addition, the Activity with MT2 turned out to be 60.8 µM.

As to `O=C(O[C@@H](C(=O)O)[C@@H](OC(=O)c1cccn1Cc1ccc(F)cc1)C(=O)O)c1cccn1Cc1ccc(F)cc1`, the figures for the half-maximal inhibitory concentration (IC50) in data set [1] and in data set [4] were 136 µM and 74.2 µM, respectively. Also, the CC50 in data set [2] was determined as 374 µM. For the same molecule, the EC50 in data set [3] is over 90.5 µM. Moreover, the Activity in the data set on MT2 was 28.7 µM.

For `O=C(/C=C/c1ccc(O)c(O)c1)Nc1ccc(C(=O)/C=C(\O)C(=O)O)cc1`, the IC50 came out at 0.4 µM in data set [1] and 0.35 µM in data set [4]. Further, the CC50 in data set [2] came to 47.2 µM. For the same molecule, the EC50 in data set [3] was over 16.9 µM. Moreover, in the data set on MT2, the Activity stood at 26.1 µM.

For the molecule `O=C(O)C(=O)CC(=O)c1cccn1Cc1ccc(F)cc1`, the IC50 in data set [1] was found to be 13 µM; in data set [4], 0.14 µM. The CC50 in data set [2] was over 69.3 µM. Besides, the EC50 in data set [3] is 0.4 µM. Further, the Activity with MT2 is over 69.3 µM.

For `O=C(/C=C/c1ccc(O)c(O)c1)OCC(OC(=O)/C=C/c1ccc(O)c(O)c1)c1nnn[nH]1` (racemic), the 50% inhibitory concentration (IC50) in data set [1] amounted to 0.14 µM; in data set [4], 0.12 µM. Also, in data set [2], the CC50 was over 42.5 µM. Moreover, the EC50 in data set [3] is 0.85 µM. Moreover, the Activity in the data set with MT2 is over 42.5 µM.

Regarding `O=C(/C=C/c1cc(O)c(O)c(O)c1)OC(c1nnn[nH]1)C(OC(=O)/C=C/c1cc(O)c(O)c(O)c1)c1nnn[nH]1` (single isomer, unassigned), the IC50 in data set [1] turned out to be 0.39 µM; in data set [4], 0.21 µM. In addition, in data set [2], the CC50 stood at 48.9 µM. Moreover, the selectivity ratio in data set [5] was over 350. The 50% effective concentration (EC50) in data set [3] amounted to 0.06 µM. Also, the Activity in the data set with MT2 was found to be 11.3 µM.

`O=C(/C=C/c1ccc(O)c(O)c1)O[C@@H](C(=O)O)[C@@H](O)C(=O)O` [CAFTARIC ACID]: the IC50 in data set [1] is 19.1 µM; in data set [4] it was 6.08 µM. Moreover, the CC50 in data set [2] stood at 325 µM. The concentration giving a half-maximal response (EC50) in data set [3] amounted to 80.5 µM. In addition, the Activity with MT2 came out at 49.6 µM.

Turning to `O=C(/C=C/c1ccc(O)c(O)c1)O[C@@H](C(=O)O)[C@@H](OC(=O)/C=C/c1ccc(O)c(O)c1)C(=O)O` [CICHORIC ACID], the concentration for half-maximal inhibition (IC50) in data set [1] came out at 0.22 µM; in data set [4], 0.27 µM. Further, the CC50 in data set [2] was determined as 124 µM. Also, the EC50 in data set [3] came out at 0.81 µM. In addition, the Activity in the data set on MT2 worked out at 41 µM.
